Laboratory results from ChEMBL document CHEMBL2331331 (J Med Chem, 2013).
Calls of active or inactive are those of the source. The rule behind the calls is not given here.

What was measured:
MV4-11 [1] = assay: Induction of apoptosis in human MV4-11 cells assessed as early apoptotic cells at 0.1 uM after 24 hrs by annexin V-FITC/propidium iodide staining-based FACS flow cytometric analysis (reference value: 1.61%); format: functional
KARPAS-299 = assay: Cytotoxicity against human KARPAS299 cells assessed as growth inhibition after 72 hrs by MTT assay; conditions: KARPAS-299, 72 h
[2] = biological target: T1, Receptor-type tyrosine-protein kinase FLT3 (Homo sapiens, UniProt P36888); assay: Inhibition of FLT3 (unknown origin)
T1 sequence (P36888 whole entry): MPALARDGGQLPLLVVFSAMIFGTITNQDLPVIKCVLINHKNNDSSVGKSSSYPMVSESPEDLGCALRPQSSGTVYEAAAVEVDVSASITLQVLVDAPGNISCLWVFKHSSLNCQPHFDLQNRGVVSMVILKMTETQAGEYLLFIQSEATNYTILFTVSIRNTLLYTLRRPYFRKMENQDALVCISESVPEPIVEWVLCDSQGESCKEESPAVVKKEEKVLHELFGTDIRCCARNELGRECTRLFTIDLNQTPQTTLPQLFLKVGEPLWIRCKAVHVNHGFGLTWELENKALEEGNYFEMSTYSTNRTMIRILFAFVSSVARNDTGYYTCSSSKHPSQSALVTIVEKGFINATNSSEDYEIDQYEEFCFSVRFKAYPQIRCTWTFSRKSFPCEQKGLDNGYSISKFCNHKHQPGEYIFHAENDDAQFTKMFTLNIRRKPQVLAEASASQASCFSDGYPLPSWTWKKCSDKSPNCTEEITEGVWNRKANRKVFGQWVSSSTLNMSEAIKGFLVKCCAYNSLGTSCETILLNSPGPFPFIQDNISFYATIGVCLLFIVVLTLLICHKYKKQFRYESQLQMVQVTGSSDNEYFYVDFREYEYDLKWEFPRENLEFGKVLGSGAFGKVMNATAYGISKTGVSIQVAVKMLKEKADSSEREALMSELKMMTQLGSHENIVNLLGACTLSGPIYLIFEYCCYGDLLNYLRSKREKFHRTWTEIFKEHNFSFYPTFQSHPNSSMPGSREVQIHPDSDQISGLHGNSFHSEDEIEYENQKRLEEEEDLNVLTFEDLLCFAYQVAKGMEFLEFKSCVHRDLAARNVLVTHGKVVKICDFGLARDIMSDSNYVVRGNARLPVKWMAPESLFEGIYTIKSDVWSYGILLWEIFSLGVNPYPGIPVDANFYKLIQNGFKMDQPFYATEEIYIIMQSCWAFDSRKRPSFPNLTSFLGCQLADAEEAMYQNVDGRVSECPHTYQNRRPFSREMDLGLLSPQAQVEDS

Bel-7402 = assay: Cytotoxicity against human Bel7402 cells assessed as growth inhibition after 72 hrs by MTT assay; conditions: Bel-7402, 72 h
[3] = biological target: Receptor tyrosine-protein kinase erbB-2 (Homo sapiens, UniProt P04626); assay: Inhibition of ERBB2 (unknown origin)
Sequence of Receptor tyrosine-protein kinase erbB-2 (P04626 whole entry): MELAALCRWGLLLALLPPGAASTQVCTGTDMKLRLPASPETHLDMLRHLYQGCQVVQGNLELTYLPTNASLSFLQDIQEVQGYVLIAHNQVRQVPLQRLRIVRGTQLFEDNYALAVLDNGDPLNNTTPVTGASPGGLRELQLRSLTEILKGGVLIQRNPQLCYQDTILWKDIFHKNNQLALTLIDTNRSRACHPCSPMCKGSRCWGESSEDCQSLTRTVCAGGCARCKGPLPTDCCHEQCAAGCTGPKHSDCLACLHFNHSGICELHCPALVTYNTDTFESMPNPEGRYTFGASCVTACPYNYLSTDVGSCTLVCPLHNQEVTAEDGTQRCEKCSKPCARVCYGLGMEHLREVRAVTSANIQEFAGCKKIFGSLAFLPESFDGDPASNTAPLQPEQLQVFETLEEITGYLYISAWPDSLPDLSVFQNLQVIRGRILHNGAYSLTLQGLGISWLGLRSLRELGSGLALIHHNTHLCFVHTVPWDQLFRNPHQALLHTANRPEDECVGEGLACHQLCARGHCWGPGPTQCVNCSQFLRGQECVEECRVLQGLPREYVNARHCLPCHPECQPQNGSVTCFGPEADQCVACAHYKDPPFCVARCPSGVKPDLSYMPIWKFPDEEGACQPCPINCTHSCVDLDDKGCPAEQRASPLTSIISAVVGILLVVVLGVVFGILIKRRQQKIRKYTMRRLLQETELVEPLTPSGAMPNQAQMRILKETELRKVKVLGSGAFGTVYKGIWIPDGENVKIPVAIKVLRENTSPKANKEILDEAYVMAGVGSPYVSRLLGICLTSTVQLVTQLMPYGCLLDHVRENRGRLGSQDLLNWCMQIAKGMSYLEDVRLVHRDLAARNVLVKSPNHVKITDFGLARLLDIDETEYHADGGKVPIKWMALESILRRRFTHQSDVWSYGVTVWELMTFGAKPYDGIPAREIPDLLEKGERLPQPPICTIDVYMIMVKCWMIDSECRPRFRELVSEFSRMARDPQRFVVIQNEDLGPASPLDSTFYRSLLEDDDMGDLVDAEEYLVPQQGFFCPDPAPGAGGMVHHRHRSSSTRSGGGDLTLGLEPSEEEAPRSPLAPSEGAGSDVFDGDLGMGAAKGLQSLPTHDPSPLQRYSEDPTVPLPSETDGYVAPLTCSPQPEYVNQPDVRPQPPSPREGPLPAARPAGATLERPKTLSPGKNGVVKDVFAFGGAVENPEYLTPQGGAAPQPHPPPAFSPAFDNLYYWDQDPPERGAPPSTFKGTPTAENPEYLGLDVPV
Method in brief: (§1)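 Single selected panel of recombinant human protein kinases, screened in vitro. The value reported is the IC50 against each kinase.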

[4] = biological target: Megakaryocyte-associated tyrosine-protein kinase (Homo sapiens, UniProt P42679); assay: Inhibition of CTK (unknown origin)
Sequence of Megakaryocyte-associated tyrosine-protein kinase (P42679 whole entry): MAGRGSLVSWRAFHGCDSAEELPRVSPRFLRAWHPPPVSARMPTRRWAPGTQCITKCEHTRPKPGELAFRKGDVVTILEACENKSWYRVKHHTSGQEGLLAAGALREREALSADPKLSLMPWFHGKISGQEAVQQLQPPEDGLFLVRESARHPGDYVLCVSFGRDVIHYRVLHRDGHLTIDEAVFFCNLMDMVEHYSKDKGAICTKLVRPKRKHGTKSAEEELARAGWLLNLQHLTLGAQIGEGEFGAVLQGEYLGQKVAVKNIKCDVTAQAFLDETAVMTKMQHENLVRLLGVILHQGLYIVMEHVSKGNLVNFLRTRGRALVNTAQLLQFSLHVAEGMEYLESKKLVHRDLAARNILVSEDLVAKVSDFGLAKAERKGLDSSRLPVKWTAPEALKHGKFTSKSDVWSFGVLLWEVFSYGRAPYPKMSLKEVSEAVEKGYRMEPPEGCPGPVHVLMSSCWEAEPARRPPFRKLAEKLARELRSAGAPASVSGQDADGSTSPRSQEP

[5] = biological target: Serine/threonine-protein kinase PLK1 (Homo sapiens, UniProt P53350); assay: Inhibition of PLK1 (unknown origin)
Sequence of Serine/threonine-protein kinase PLK1 (P53350 whole entry): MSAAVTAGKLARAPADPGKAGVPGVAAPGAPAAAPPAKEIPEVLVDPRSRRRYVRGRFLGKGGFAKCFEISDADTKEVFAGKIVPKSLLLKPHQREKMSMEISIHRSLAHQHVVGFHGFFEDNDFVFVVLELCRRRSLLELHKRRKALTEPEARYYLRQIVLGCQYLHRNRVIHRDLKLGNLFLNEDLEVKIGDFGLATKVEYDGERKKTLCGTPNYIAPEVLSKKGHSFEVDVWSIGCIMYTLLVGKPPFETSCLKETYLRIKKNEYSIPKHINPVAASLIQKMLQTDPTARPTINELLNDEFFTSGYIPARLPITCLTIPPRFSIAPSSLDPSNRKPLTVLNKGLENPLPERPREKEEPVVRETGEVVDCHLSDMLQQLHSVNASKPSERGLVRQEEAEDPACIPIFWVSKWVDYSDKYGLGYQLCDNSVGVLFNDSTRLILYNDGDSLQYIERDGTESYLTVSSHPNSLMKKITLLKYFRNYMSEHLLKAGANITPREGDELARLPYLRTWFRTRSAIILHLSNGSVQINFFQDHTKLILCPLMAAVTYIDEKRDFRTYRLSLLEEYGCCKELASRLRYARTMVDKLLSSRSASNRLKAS

HeLa = assay: Cytotoxicity against human HeLa cells assessed as growth inhibition after 72 hrs by MTT assay; format: functional, cell-based
Method in brief: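 MTT viability assay with serial inhibitor dilutions for 72 h at 37 °C, then MTT for 2–4 h and OD read at 570 nm. Leukemia lines were seeded at (1–4) × 10⁴ cells/well and lysed with 20% acidified SDS. Adherent lines were seeded at (2–5) × 10³ cells/well, dosed after 24 h and dissolved in DMSO. Triplicate; mean ± SD.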

MV4-11 [6] = assay: Induction of apoptosis in human MV4-11 cells assessed as late apoptotic cells at 0.1 uM after 24 hrs by annexin V-FITC/propidium iodide staining-based FACS flow cytometric analysis (reference value: 4.28%); format: functional
[7] = biological target: Vascular endothelial growth factor receptor 2 (Danio rerio) (UniProt Q5GIT4); assay: Inhibition of VEGFR2 in transgenic zebrafish embryo assessed as inhibition of intersegmental vessels formation measured 33 hrs post fertilization by fluorescence microscopic analysis
Method in brief: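 FLK-1:EGFP transgenic zebrafish embryos, 10 per well, exposed at 28.5 °C from 15 to 31 hpf to compound in fish water at 1.25, 2.5 or 5 μM (diluted from a 10 mmol/L DMSO stock); 0.3% DMSO as vehicle control. Embryos were imaged at 33 hpf, and ISVs above the yolk extension were scored for length. n = 11, mean ± SD, ANOVA.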

[8] = biological target: Dual specificity mitogen-activated protein kinase kinase 1 (Homo sapiens, UniProt Q02750); assay: Inhibition of MEK1 (unknown origin)
Sequence of Dual specificity mitogen-activated protein kinase kinase 1 (Q02750 whole entry): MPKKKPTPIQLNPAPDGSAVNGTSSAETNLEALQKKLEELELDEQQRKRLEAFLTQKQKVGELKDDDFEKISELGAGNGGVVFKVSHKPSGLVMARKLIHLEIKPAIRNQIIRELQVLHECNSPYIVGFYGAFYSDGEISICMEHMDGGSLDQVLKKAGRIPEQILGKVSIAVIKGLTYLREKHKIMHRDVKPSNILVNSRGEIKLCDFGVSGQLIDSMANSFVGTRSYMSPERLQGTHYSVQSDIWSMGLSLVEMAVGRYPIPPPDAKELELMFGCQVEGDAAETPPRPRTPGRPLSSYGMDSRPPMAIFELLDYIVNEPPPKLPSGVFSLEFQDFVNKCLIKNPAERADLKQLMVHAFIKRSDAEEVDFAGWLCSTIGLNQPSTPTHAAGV

[9] = biological target: Platelet-derived growth factor receptor beta (Homo sapiens, UniProt P09619); assay: Inhibition of PDGFRbeta (unknown origin); method in brief: as §1
MV4-11 [10] = assay: Induction of apoptosis in FLT3-ITD-positive human MV4-11 cells xenografted in NOD-SCID mouse assessed as increase in apoptotic cells at 10 mg/kg/day, po by TUNEL assay; format: functional, organism-based; conditions: TDE = time-dependent effect
Method in brief: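 Mice (NOD-SCID) bearing sc MV4-11 tumors given 10 mg/kg/d by oral gavage. Tumors removed after 2–4 days and formalin-fixed. Sections immunostained for Ki67 (proliferation) or p-STAT5, or TUNEL-stained (apoptosis). Imaged by light microscopy and compared with vehicle group.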

[11] = biological target: Calcium/calmodulin-dependent protein kinase type IV (Homo sapiens, UniProt Q16566); assay: Inhibition of CAMK4 (unknown origin)
Sequence of Calcium/calmodulin-dependent protein kinase type IV (Q16566 whole entry): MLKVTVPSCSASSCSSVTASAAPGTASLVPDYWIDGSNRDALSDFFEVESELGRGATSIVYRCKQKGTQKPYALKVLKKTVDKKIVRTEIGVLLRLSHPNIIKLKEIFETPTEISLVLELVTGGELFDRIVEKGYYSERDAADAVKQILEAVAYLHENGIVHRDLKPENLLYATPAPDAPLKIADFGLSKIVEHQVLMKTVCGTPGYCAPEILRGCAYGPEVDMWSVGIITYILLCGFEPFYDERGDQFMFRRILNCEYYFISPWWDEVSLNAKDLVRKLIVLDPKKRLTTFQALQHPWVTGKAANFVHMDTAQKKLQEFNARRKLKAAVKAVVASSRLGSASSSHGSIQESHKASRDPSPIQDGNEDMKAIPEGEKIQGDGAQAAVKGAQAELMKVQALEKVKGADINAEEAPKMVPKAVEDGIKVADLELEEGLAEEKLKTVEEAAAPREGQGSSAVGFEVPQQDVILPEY

MDA-MB-468 = assay: Cytotoxicity against human MDA-MB-468 cells assessed as growth inhibition after 72 hrs by MTT assay; conditions: MDA-MB-468, 72 h
[12] = biological target: Serine/threonine-protein kinase PAK 1 (Homo sapiens, UniProt Q13153); assay: Inhibition of PAK1 (unknown origin)
Sequence of Serine/threonine-protein kinase PAK 1 (Q13153 whole entry): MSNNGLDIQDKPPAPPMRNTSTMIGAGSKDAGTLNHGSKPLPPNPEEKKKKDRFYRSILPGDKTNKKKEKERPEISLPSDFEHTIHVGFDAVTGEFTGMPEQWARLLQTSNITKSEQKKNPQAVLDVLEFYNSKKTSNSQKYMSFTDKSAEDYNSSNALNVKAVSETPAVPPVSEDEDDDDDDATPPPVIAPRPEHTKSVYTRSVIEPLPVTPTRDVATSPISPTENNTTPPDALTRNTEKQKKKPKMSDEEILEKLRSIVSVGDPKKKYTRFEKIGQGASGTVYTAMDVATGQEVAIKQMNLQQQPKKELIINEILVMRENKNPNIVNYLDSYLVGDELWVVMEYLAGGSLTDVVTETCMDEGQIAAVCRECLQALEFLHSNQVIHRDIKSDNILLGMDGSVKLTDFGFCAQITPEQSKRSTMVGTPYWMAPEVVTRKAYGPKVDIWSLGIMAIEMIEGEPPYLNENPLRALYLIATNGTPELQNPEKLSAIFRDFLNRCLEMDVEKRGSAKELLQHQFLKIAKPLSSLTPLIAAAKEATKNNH

MV4-11 [13] = assay: Antitumor activity against FLT3-ITD-positive human MV4-11 cells xenografted in NOD-SCID mouse assessed as tumor growth inhibition at 3 mg/kg/day, po administered 18 days measured every 3 days for 18 days; format: functional, organism-based
Method in brief: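 NOD-SCID mice (5–6 weeks) implanted sc with 1 × 10⁸/mL MV4-11 cells (100 μL) in serum-free medium. Grouped at 300–500 mm³, six per group, then dosed orally once daily for 18 days. Vehicle was 12.5% castor oil, 12.5% ethanol, 75% water. Tumor volume = long × short²/2, measured every 3 d.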

[14] = biological target: Mast/stem cell growth factor receptor Kit (Homo sapiens, UniProt P10721); assay: Inhibition of c-Kit (unknown origin)
[15] = biological target: Fibroblast growth factor receptor 2 (Homo sapiens, UniProt P21802); assay: Inhibition of FGFR2 (unknown origin)
Sequence of Fibroblast growth factor receptor 2 (P21802 whole entry): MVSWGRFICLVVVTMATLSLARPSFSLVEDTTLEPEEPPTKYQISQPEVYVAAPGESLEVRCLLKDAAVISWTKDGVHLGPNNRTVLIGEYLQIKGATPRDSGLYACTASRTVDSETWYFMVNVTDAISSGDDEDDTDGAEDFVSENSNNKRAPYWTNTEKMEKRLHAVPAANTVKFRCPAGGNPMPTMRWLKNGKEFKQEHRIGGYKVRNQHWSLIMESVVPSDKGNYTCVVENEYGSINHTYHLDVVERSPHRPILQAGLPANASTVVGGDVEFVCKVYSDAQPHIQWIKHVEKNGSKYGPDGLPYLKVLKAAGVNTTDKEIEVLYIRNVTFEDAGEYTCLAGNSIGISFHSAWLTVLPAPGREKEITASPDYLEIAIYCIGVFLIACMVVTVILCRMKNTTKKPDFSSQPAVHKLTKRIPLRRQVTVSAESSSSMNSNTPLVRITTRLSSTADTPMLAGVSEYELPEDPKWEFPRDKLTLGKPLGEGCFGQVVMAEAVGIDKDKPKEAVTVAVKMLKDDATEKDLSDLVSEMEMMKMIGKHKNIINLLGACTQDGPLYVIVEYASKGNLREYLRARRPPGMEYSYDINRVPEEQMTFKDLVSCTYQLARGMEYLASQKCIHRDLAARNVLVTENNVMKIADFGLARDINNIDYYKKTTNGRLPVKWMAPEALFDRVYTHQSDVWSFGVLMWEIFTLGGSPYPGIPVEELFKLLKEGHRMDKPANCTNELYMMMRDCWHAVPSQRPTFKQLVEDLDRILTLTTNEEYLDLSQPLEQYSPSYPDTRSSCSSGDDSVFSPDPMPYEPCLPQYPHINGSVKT

HL-60 = assay: Cytotoxicity against human HL60 cells assessed as growth inhibition after 72 hrs by MTT assay; conditions: HL-60, 72 h
Myotonin-protein kinase = Myotonin-protein kinase (Homo sapiens, UniProt Q09013); assay: Inhibition of DMPK (unknown origin)

**Q.** Which results are given for O=C(Nc1ccc(Oc2ncnc3[nH]ncc23)cc1)Nc1ccc(Cl)c(C(F)(F)F)c1?
**A.** Activity (MV4-11 [1]): 9.96%; IC50 (KARPAS-299): > 10 µM; IC50 [2]: 0.039 µM; IC50 (Bel-7402): > 10 µM; IC50 [3]: > 10 µM; IC50 [4]: > 10 µM; IC50 [5]: > 10 µM; IC50 (HeLa): > 10 µM; Activity (MV4-11 [6]): 25.8%; inhibition [7]: Dose-dependent effect; IC50 [8]: > 10 µM; IC50 [9]: 0.408 µM; Activity (MV4-11 [10]): tde; IC50 [11]: > 10 µM; IC50 (MDA-MB-468): 6.68 µM; IC50 [12]: > 10 µM; TGI (MV4-11 [13]): Active; IC50 [14]: 0.507 µM; IC50 [15]: 1.81 µM; IC50 (HL-60): > 10 µM; IC50 (Myotonin-protein kinase): > 10 µM
